ChEMBL document CHEMBL1149070, “Isolation of antirhinoviral sesquiterpenes from ginger (Zingiber officinale)” (J Nat Prod, 1994)

Legend:
rhinovirus A1B = assay: Antiviral activity against Rhinovirus 1B infected in human HeLa cells assessed as reduction in plaque formation per plate after 72 hrs; type: functional, organism-based, Human rhinovirus 1B; design: ED50: unit: ug/plate
How it was run: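 M-HeLa cells were seeded at 10⁶ per plate in MEM with 10% FCS and grown to confluence overnight. They were infected with RV1B at 100-200 pfu/plate for 1 h. Excess virus was replaced with an agarose overlay (MEM, FCS, tryptose broth) holding serial doubling dilutions from EtOH, final EtOH ≤1%. Plates ran 72 h at 33°, then were formol-saline fixed and methyl violet stained.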

HeLa [1] = assay: Cytotoxicity against human HeLa cells upto 20 ug/plate; type: cell-based
How it was run: (§1)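 Cytotoxicity was judged in the plaque-assay plates: confluent M-HeLa monolayers under agarose overlay with sample added from EtOH doubling dilutions (≤1% EtOH), 72 h at 33°, then formol-saline fixed and methyl violet stained. Monolayers were inspected for cell destruction, altered appearance or thinning relative to cell controls (no virus, no sample) and virus controls, up to the top plate concentration.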

HeLa [2] = assay: Cytotoxicity against human HeLa cells upto 1.35 ug/plate; type: cell-based; how it was run: as §1

Structure (SMILES) | ED50 (rhinovirus A1B) [µg] | Activity (HeLa [1]) | IC50 (rhinovirus A1B; Rhinovirus A, HeLa, 72 h) [nM] | Activity (HeLa [2])
C=C(CCC=C(C)C)[C@H]1CC=C(C)CC1 | 14.3 | Non-toxic | – | –
CC(C)=CCC[C@@H](C)c1ccc(C)cc1 | 20.4 | Non-toxic | – | –
C=C1C=C[C@H]([C@H](C)CCC=C(C)C)CC1 | 0.9 | Non-toxic | 440 | –
CC(C)=CCC[C@@H](C)[C@H]1C=CC(C)=CC1 | 1.9 | Non-toxic | – | –
c1ccc(C2CCc3ccccc3O2)cc1 (stereo unspecified) [FLAVANE] | 0.27 | – | – | Non-toxic
